Legend:
[1] = target: Cyclin-dependent kinase 2/cyclin A (Homo sapiens) (UniProt P24941+P20248+P78396); assay: Inhibition of CDK2/cyclin A assessed as residual activity at 10 uM by Cherenkov counting relative to control in presence of 20 uM ATP; type: protein-complex assay
Procedure, shortened: (§1)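 Single-point profiling at 10 µM in a panel of 78 protein kinases. Kinase activity is expressed as a percentage relative to control assays without compound.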

[2] = target: T1, Serine/threonine-protein kinase Sgk1 (Homo sapiens) (UniProt O00141); assay: Inhibition of SGK1 assessed as residual activity at 10 uM by Cherenkov counting relative to control in presence of 20 uM ATP
T1 sequence (whole entry): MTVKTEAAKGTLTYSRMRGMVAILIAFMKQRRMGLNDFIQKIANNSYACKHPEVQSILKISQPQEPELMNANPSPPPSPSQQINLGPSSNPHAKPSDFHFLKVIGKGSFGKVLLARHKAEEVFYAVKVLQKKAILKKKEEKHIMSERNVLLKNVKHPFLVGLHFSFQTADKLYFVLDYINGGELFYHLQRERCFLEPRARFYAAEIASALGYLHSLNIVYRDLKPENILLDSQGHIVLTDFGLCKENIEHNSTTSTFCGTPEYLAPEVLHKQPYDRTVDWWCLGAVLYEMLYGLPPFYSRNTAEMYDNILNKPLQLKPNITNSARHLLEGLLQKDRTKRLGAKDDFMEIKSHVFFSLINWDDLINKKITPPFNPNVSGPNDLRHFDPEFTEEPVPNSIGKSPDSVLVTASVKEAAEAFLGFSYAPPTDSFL
Procedure, shortened: (§2)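 Single-concentration profiling at 10 μM in a 78-kinase panel. Kinase activity is expressed as a percentage of control assays run without compound.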

[3] = target: RAC-beta serine/threonine-protein kinase (Homo sapiens) (UniProt P31751); assay: Inhibition of PKBbeta assessed as residual activity at 10 uM by Cherenkov counting relative to control in presence of 50 uM ATP; procedure, shortened: as §2
RAC-beta serine/threonine-protein kinase (Homo sapiens), sequence (P31751 whole entry): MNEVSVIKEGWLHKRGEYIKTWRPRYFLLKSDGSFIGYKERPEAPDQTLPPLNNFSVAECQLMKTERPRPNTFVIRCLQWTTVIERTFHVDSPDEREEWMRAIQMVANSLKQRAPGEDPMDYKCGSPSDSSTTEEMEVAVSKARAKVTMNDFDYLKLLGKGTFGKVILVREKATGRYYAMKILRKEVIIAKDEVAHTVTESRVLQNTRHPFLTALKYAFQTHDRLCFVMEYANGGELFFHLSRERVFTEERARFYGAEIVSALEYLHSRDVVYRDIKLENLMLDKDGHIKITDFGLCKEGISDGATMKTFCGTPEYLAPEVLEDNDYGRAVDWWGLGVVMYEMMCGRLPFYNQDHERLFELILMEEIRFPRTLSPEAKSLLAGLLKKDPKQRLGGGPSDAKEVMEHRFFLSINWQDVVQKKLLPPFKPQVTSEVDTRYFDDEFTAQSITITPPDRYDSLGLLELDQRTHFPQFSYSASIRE

[4] = target: T2, Serine/threonine-protein kinase BRSK2 (Homo sapiens) (UniProt Q8IWQ3); assay: Inhibition of BRSK2 assessed as residual activity at 10 uM by Cherenkov counting relative to control in presence of 50 uM ATP; procedure, shortened: as §1
T2 sequence (whole entry): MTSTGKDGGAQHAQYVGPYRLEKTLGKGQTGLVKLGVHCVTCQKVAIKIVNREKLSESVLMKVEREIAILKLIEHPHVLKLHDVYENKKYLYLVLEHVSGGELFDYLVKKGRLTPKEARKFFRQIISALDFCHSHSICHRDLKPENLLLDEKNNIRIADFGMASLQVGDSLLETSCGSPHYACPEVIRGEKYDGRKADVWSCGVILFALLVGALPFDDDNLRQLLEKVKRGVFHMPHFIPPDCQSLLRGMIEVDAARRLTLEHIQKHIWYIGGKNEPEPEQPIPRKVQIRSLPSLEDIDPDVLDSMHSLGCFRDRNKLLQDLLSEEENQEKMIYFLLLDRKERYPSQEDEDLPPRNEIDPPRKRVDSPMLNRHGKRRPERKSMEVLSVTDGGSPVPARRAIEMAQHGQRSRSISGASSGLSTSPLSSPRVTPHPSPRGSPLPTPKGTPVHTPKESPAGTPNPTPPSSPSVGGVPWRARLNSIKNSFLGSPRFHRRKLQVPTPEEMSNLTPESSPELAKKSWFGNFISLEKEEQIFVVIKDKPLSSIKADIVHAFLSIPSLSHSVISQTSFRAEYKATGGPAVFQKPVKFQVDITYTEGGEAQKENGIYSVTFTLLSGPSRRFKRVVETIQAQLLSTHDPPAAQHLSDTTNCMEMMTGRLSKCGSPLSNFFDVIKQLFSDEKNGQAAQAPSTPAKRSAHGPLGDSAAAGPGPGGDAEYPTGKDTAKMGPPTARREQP

[5] = target: Casein kinase I isoform delta (Rattus norvegicus, UniProt Q06486); assay: Inhibition of GST-fused rat CK1delta by Cherenkov counting in presence of 20 uM ATP
Casein kinase I isoform delta, sequence (Q06486 whole entry, the tested form may be a part, canonical isoform): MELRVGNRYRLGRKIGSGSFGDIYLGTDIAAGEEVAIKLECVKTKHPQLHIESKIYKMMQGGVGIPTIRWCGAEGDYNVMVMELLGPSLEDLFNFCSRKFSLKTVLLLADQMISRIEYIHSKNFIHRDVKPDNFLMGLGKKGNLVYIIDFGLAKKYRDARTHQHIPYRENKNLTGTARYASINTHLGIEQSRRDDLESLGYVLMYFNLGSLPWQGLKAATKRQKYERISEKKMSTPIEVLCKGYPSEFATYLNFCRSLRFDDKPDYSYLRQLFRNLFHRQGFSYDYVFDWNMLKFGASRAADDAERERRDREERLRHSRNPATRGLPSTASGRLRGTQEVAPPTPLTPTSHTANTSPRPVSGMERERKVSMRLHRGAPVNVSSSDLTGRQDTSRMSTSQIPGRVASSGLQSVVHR

[6] = target: Mitogen-activated protein kinase 1 (Homo sapiens) (UniProt P28482); assay: Inhibition of ERK2 assessed as residual activity at 0.1 uM by Cherenkov counting relative to control
Mitogen-activated protein kinase 1 (Homo sapiens), sequence (P28482 whole entry): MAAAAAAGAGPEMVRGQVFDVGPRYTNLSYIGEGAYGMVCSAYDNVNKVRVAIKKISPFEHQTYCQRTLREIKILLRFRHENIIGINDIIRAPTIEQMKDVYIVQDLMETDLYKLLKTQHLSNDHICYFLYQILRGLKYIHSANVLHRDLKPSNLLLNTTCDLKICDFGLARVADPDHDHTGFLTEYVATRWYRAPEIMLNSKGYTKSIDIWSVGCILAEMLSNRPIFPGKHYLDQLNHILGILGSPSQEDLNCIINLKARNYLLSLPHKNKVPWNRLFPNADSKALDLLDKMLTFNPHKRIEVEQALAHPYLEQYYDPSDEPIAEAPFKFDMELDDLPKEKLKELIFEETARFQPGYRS
Procedure, shortened: (§3)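 Single-concentration screen at 0.1 µM across a panel of 76 protein kinases. Each kinase was run at an ATP concentration approximating its ATP Km. Results are % mean residual activity versus control assays without compound (n = 3 ± SD).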

[7] = target: RAC-beta serine/threonine-protein kinase (Homo sapiens) (UniProt P31751); assay: Inhibition of PKBbeta assessed as residual activity at 0.1 uM by Cherenkov counting relative to control in presence of 50 uM ATP
Procedure, shortened: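 Single-concentration screen at 0.1 μM in a 76-kinase panel. ATP for each kinase was set near its Km for ATP. Residual activity is given as a percentage of control assays without compound, mean of n = 3 ± SD.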

[8] = target: Ephrin type-A receptor 2 (Homo sapiens) (UniProt P29317); assay: Inhibition of EPHA2 assessed as residual activity at 0.1 uM by Cherenkov counting relative to control in presence of 50 uM ATP; procedure, shortened: as §3
Ephrin type-A receptor 2 (Homo sapiens), sequence (P29317 whole entry): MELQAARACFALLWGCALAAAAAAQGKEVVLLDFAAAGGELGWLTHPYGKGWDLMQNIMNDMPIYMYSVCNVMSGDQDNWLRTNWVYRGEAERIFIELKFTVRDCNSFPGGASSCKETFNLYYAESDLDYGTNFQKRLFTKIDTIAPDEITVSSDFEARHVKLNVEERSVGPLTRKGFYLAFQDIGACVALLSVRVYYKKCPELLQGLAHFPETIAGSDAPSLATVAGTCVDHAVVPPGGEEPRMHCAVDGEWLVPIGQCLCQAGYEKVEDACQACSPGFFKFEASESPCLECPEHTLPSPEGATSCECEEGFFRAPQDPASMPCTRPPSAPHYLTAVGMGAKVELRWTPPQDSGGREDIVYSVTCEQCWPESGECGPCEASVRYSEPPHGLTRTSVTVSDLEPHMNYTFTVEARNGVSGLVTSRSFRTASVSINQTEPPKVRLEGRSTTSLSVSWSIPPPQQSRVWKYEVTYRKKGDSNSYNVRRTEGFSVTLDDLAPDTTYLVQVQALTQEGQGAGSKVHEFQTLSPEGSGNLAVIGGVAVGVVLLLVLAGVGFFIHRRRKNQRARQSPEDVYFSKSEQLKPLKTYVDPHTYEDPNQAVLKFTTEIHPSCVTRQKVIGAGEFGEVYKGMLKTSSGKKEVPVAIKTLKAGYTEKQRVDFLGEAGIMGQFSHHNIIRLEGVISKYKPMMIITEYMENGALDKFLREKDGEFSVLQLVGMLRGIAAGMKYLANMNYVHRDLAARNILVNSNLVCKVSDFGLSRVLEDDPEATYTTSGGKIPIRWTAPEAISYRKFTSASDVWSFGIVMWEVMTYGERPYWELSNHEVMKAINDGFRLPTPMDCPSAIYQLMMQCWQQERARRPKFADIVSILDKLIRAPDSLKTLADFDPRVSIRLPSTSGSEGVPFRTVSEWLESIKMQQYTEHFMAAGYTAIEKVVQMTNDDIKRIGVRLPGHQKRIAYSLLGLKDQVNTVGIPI

[9] = target: Serine/threonine-protein kinase pim-3 (Homo sapiens) (UniProt Q86V86); assay: Inhibition of PIM3 assessed as residual activity at 0.1 uM by Cherenkov counting relative to control in presence of 20 uM ATP
Procedure, shortened: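 Single-concentration selectivity screen at 0.1 μM against a panel of 76 protein kinases. Each kinase was run at an ATP level approximating its Km for ATP. Output is mean residual activity as % of the control assay without compound, n = 3 ± SD.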

[10] = Inhibition of CK2 assessed as residual activity at 0.1 uM by Cherenkov counting relative to control in presence of 5 uM ATP; procedure, shortened: as §3

Activity [1] | Activity [2] | Activity [3] | Activity [4] | IC50 [5] | Activity [6] | Activity [7] | Activity [8] | Activity [9] | Activity [10] | SMILES
98% | 91% | 104% | 93% | – | – | – | – | – | – | CC(C)c1noc(-c2ccc(F)cc2)c1-c1ccncc1
96% | 76% | 101% | 87% | 230 nM | – | – | – | – | – | CC(C)c1onc(-c2ccc(F)cc2)c1-c1ccncc1
– | – | – | – | 11 nM | 93% | 100% | 95% | 90% | 122% | COc1ccc(/C=C/C(=O)Nc2cc(-c3[nH]c([S+](C)[O-])nc3-c3ccc(F)cc3)ccn2)c(OC)c1 (stereo unspecified)
– | – | – | – | 5 nM | 91% | 98% | 97% | 81% | 115% | COc1ccc(/C=C/C(=O)Nc2cc(-c3[nH]c(SC)nc3-c3ccc(F)cc3)ccn2)c(OC)c1
